Here are results for one compound from ChEMBL document CHEMBL5661979, “Pharmacological inhibition of BMK1 suppresses tumor growth through promyelocytic leukemia protein” (Cancer Cell, 2010).

The structures appear in SMILES notation. pIC50: −log10 of the molar value.

The target of data set [1] is Serine/threonine-protein kinase 38 (Homo sapiens, UniProt Q15208). Description: Inhibition of NDR1 in human HeLa cells lysate pre incubated for 15 mins followed by ATP acyl phosphate probe addition and measured after 10 mins by LC-MS/MS analysis. The data set is classed as subcellular.
The next data set addresses Insulin receptor (Homo sapiens, UniProt P06213). Description: Inhibition of INSR in human HeLa cells lysate at 50 uM pre incubated for 15 mins followed by ADP acyl phosphate probe addition and measured after 10 mins by LC-MS/MS analysis relative to control. It counts as subcellular. Conditions: time 25.0 min.
Data set [2] deals with Serine/threonine-protein kinase 38-like (Homo sapiens, UniProt Q9Y2H1). The experiment in a line: Inhibition of NDR2 in human HeLa cells lysate at 50 uM pre incubated for 15 mins followed by ADP acyl phosphate probe addition and measured after 10 mins by LC-MS/MS analysis relative to control. Conditions: time 25.0 min. The data set is classed as subcellular.
Serine/threonine-protein kinase 38-like, sequence (Q9Y2H1 2-464 limits assumed): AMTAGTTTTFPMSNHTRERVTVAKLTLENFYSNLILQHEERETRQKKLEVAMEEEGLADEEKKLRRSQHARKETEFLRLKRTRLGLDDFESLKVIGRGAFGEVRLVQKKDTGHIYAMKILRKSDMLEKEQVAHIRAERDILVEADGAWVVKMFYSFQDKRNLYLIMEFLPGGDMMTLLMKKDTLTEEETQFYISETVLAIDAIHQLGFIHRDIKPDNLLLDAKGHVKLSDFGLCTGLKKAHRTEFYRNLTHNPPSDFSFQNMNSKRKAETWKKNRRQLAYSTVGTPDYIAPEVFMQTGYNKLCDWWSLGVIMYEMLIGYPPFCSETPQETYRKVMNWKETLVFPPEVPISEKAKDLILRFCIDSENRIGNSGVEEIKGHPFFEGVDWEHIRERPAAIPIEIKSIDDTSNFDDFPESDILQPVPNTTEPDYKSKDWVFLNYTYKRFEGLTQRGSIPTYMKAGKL
Data set [3] is described as follows: Inhibition of NEK6/7 in human HeLa cells lysate pre incubated for 15 mins followed by ADP acyl phosphate probe addition and measured after 10 mins by LC-MS/MS analysis. It counts as subcellular.
Data set [4] addresses STE20-related kinase adapter protein beta (Homo sapiens, UniProt Q9C0K7). The experiment in a line: Inhibition of ALS2CR2 in human HeLa cells lysate pre incubated for 15 mins followed by ADP acyl phosphate probe addition and measured after 10 mins by LC-MS/MS analysis. The data set is classed as subcellular. Summed up: (§1)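 HeLa cell lysates (5 mg/mL total protein) were preincubated with inhibitor at 0, 0.8, 2, 10 or 50 μM for 15 min. ATP or ADP acylphosphate probe was then added (5 μM final) for 10 min, and reactions were stopped with urea. Up to four fragment ions per kinase probe-peptide were quantified by targeted MS. % inhibition was taken relative to untreated lysate. Run in duplicate.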

Data set [5] concerns the target Serine/threonine-protein kinase 24 (Homo sapiens, UniProt Q9Y6E0). Description: Inhibition of MST3 in human HeLa cells lysate pre incubated for 15 mins followed by ATP acyl phosphate probe addition and measured after 10 mins by LC-MS/MS analysis. It counts as subcellular.
For data set [6], the target named is Ribosomal protein S6 kinase alpha-1 (Homo sapiens, UniProt Q15418). Description: Inhibition of RSK1 domain 2 K1 site in human HeLa cells lysate at 2 uM pre incubated for 15 mins followed by ADP acyl phosphate probe addition and measured after 10 mins by LC-MS/MS analysis relative to control. Conditions: time 25.0 min. It counts as subcellular.
For data set [7], the target named is RAC-alpha serine/threonine-protein kinase (Homo sapiens, UniProt P31749). Description: Inhibition of AKT1 in human HeLa cells lysate at 50 uM pre incubated for 15 mins followed by ATP acyl phosphate probe addition and measured after 10 mins by LC-MS/MS analysis relative to control. It counts as subcellular. Conditions: time 25.0 min. Put shortly:
as §1

For data set [8], the target named is 3-phosphoinositide-dependent protein kinase 1 (Homo sapiens, UniProt O15530). The experiment in a line: Inhibition of PDK1 in human HeLa cells lysate pre incubated for 15 mins followed by ADP acyl phosphate probe addition and measured after 10 mins by LC-MS/MS analysis. It counts as subcellular.
The nature of data set [9]: Inhibition of KHS1/2 in human HeLa cells lysate at 50 uM pre incubated for 15 mins followed by ATP acyl phosphate probe addition and measured after 10 mins by LC-MS/MS analysis relative to control. Conditions: 25 min, condition cancer.
The next data set concerns the target SRSF protein kinase 1 (Homo sapiens, UniProt Q96SB4). Description: Inhibition of SRPK1 in human HeLa cells lysate at 50 uM pre incubated for 15 mins followed by ATP acyl phosphate probe addition and measured after 10 mins by LC-MS/MS analysis relative to control. It counts as subcellular. Conditions: time 25.0 min.
Data set [10] is described as follows: MRT in Sprague-Dawley rat at 2 mg/kg, po measured up to 8 hrs by LC-MS/MS analysis. It counts as ADME, organism-based. Conditions: in vivo.
A short description of data set [11]: Toxicity in C57Bl/6 mouse assessed as effect on sodium level at 50 mg/kg, ip for 14 days (reference value: 156 mM). It counts as organism-based. Conditions: in vivo, 336 h, time 14 day.
The target of another data set is Wee1-like protein kinase (Homo sapiens, UniProt P30291). The experiment in a line: Inhibition of Wee1 in human HeLa cells lysate at 50 uM pre incubated for 15 mins followed by ATP acyl phosphate probe addition and measured after 10 mins by LC-MS/MS analysis relative to control. The data set is classed as subcellular. Conditions: time 25.0 min.
Wee1-like protein kinase, sequence (P30291 whole entry, looked up): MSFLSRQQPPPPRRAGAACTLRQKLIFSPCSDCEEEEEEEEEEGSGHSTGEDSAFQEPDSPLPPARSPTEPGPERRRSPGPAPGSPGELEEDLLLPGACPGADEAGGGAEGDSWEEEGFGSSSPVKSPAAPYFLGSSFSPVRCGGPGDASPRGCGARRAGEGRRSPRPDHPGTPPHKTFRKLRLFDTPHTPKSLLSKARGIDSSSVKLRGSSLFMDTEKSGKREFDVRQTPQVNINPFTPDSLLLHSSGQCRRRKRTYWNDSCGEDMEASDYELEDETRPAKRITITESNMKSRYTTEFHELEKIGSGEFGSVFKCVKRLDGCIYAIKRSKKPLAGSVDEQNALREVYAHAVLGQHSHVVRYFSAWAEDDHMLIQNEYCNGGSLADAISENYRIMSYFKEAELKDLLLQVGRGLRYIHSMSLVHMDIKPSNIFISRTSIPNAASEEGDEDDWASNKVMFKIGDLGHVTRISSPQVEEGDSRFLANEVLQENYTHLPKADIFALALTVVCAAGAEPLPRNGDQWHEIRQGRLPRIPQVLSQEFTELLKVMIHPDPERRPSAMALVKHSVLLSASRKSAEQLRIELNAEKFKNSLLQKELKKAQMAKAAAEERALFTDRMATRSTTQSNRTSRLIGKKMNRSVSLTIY
In data set [12] the target is T1, Mitogen-activated protein kinase kinase kinase 7 (Homo sapiens) (UniProt O43318).
T1 sequence (whole entry): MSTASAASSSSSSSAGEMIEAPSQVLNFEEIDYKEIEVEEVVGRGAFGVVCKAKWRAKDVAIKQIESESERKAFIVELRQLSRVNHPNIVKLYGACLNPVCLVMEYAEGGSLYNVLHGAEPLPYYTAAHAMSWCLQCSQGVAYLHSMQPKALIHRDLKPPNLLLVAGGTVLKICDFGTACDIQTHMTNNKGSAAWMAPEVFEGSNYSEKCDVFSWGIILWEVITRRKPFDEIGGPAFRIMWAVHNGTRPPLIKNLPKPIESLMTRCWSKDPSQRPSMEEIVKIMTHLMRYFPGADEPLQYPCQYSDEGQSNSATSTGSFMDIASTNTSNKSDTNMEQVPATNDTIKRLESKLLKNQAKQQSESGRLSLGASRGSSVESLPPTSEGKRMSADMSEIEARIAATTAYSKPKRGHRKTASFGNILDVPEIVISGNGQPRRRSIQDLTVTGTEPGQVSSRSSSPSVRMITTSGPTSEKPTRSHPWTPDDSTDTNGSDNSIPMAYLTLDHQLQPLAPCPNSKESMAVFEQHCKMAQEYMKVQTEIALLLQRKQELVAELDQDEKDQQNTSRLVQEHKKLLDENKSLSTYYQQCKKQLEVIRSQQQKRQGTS
Description: Inhibition of TAK1 in human HeLa cells lysate at 50 uM pre incubated for 15 mins followed by ATP acyl phosphate probe addition and measured after 10 mins by LC-MS/MS analysis relative to control. The data set is classed as subcellular. Conditions: time 25.0 min.

The target of data set [13] is Mitogen-activated protein kinase 14 (Homo sapiens, UniProt Q16539). Description: Inhibition of P38a in human HeLa cells lysate pre incubated for 15 mins followed by ATP acyl phosphate probe addition and measured after 10 mins by LC-MS/MS analysis. It counts as subcellular.
Mitogen-activated protein kinase 14, sequence (Q16539 whole entry): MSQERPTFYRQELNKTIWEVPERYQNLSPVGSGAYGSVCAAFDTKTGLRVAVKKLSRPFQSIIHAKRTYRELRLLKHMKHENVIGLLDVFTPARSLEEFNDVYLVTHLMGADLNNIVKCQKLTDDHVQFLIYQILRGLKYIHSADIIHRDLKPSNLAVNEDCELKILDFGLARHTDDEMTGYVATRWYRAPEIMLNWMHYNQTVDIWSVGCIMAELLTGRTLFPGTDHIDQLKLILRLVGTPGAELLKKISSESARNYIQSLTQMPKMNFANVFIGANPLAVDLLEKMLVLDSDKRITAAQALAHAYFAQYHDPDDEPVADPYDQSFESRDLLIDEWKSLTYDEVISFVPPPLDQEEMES
For data set [14], the target named is Cyclin-dependent kinase 12 (Homo sapiens, UniProt Q9NYV4). Description: Inhibition of CRK7 in human HeLa cells lysate at 2 uM pre incubated for 15 mins followed by ADP acyl phosphate probe addition and measured after 10 mins by LC-MS/MS analysis relative to control. The data set is classed as subcellular. Conditions: time 25.0 min.
Cyclin-dependent kinase 12, sequence (Q9NYV4 whole entry, looked up): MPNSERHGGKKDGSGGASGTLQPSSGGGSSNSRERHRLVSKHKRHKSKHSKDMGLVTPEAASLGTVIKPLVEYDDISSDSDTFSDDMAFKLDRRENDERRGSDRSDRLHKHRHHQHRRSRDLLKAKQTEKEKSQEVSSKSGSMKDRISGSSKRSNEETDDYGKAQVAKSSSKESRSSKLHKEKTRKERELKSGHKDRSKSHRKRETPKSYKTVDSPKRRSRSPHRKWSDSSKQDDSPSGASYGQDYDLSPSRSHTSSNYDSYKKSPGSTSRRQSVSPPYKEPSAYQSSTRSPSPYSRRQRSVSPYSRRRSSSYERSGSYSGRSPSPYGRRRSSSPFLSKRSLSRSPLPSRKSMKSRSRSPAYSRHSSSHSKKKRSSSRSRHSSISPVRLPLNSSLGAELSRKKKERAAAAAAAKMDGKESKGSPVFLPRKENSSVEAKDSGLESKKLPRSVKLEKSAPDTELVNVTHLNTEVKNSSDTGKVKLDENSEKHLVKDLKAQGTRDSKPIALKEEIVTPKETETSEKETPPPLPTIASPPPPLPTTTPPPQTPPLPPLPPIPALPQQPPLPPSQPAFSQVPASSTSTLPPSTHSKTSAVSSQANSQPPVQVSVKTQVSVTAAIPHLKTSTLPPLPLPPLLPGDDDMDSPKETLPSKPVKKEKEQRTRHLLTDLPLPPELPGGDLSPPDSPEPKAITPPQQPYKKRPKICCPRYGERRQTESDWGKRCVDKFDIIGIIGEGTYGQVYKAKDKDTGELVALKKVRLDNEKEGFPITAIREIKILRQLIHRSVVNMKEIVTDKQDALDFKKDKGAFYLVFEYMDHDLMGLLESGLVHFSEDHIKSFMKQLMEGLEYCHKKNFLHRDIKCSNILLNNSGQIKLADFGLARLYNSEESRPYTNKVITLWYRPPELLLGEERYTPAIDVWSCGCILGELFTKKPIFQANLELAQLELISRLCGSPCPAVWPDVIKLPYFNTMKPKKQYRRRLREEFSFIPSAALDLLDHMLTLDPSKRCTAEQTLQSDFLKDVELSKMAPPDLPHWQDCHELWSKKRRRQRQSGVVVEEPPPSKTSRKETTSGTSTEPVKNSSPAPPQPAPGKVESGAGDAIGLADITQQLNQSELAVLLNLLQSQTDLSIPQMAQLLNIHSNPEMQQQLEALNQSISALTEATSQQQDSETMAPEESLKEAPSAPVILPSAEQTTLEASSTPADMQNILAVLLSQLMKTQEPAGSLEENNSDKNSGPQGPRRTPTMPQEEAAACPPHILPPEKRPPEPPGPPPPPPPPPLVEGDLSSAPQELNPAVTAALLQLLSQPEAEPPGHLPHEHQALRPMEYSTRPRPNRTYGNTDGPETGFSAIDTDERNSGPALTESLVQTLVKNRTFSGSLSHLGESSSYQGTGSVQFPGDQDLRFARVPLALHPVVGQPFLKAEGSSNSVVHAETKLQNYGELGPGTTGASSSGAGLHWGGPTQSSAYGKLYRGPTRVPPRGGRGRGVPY
Data set [15] deals with Dual specificity mitogen-activated protein kinase kinase 1 (Homo sapiens, UniProt Q02750). The experiment in a line: Inhibition of MAP2K1 in human HeLa cells lysate at 10 uM pre incubated for 15 mins followed by ATP acyl phosphate probe addition and measured after 10 mins by LC-MS/MS analysis relative to control. The data set is classed as subcellular. Conditions: time 25.0 min.
Dual specificity mitogen-activated protein kinase kinase 1, sequence (Q02750 whole entry): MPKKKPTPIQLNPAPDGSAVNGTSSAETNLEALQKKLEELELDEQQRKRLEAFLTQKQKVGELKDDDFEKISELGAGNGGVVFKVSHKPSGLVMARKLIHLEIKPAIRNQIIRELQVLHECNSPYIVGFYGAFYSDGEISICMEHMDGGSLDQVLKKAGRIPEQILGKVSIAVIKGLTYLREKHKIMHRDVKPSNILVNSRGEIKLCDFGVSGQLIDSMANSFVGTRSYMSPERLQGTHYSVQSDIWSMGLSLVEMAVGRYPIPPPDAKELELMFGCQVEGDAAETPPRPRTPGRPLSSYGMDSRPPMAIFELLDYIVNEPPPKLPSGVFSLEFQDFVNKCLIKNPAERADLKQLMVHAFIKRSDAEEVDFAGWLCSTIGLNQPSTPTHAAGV

Data set [16] concerns the target Serine/threonine-protein kinase PLK1 (Homo sapiens, UniProt P53350). The experiment in a line: Inhibition of PLK1 splice variant in human HeLa cells lysate pre incubated for 15 mins followed by ADP acyl phosphate probe addition and measured after 10 mins by LC-MS/MS analysis. The data set is classed as subcellular.

Serine/threonine-protein kinase PLK1, sequence (P53350 2-603 limits assumed, stated change not applied): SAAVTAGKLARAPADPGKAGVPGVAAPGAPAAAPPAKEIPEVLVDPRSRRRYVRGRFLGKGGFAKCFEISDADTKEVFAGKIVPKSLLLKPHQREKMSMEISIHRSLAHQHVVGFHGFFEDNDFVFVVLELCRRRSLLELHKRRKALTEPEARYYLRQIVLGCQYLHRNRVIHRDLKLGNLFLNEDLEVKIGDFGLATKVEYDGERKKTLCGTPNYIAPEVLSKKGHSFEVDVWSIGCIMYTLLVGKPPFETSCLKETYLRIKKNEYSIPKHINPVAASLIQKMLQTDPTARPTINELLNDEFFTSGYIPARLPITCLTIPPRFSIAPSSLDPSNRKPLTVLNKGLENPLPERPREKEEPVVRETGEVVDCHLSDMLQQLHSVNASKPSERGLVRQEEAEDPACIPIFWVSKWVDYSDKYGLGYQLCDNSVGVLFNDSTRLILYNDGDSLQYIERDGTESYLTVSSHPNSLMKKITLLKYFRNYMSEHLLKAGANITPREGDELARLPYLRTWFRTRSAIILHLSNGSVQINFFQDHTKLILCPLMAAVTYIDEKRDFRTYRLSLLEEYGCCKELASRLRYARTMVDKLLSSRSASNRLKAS
STE20-related kinase adapter protein beta, sequence (Q9C0K7 whole entry, the tested form may be a part): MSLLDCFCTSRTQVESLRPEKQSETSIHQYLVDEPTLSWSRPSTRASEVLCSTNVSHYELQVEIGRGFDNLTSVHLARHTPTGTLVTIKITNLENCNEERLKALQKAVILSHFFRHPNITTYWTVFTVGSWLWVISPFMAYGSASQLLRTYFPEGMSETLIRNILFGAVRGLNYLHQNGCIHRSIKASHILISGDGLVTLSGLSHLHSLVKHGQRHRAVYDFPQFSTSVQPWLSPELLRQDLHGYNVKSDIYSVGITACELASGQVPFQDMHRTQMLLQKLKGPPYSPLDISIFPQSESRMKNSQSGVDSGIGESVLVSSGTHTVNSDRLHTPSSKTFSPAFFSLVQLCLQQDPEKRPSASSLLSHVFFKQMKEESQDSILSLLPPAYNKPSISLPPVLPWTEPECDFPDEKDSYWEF
SRSF protein kinase 1, sequence (Q96SB4 whole entry): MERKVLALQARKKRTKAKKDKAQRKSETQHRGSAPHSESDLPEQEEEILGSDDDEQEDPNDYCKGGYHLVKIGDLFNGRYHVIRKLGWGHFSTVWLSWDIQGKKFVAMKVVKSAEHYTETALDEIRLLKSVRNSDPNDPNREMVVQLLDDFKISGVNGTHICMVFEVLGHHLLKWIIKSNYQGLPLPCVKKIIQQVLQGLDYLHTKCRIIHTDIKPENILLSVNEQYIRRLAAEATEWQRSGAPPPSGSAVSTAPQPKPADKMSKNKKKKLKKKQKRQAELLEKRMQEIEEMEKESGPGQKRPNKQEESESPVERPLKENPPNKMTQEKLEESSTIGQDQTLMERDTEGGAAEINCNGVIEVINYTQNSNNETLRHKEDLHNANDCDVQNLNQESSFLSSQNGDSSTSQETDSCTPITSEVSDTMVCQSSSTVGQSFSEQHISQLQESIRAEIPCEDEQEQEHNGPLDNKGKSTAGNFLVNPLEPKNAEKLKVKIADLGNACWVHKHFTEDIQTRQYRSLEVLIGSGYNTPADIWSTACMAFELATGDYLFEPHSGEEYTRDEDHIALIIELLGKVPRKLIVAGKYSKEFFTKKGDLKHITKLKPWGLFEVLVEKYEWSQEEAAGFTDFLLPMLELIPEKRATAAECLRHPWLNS

In general, pIC50 refers to −log10 of the IC50, conventionally taken in molar units. Read a high pIC50 as a low IC50. Usually inhibition stands for the change of the read-out against control, counted positive when it falls. The MRT is a mean duration of stay, worked out from the concentration-time curve. Take `CCOc1cc(N2CCC(O)CC2)ccc1Nc1ncc2c(n1)N(C)c1ccccc1C(=O)N2C`: the pIC50 in data set [1], in data set [3], in data set [4], in [5], in data set [8] and in [13] was less than 4.30 each time. In data set [16], this compound had a pIC50 of less than 4.30. Moreover, the inhibition against Insulin receptor is -6.5%; in data set [2] it was 6.8%; in data set [6] it was 18%; in [7] it was 15.4%; at SRSF protein kinase 1 it was -7.5%; against Wee1-like protein kinase, 4.1%. Also, the inhibition in data set [12] was 15.7%; in data set [14], 5.4%; in data set [15], -1.9%. The inhibition at 50 µM in [9] came out at 2.5%. The compound further yielded an MRT in [10] of 4.8 h. Moreover, the Activity in data set [11] turned out to be 143 mM.
